Data taken from ChEMBL document CHEMBL4706562, “Design, synthesis and evaluation of covalent inhibitors of DprE1 as antitubercular agents” (Eur J Med Chem, 2020).
Converted amounts (≈) assume the structure as drawn. The source made the active and inactive calls. The calls are words filed in the database; no cut-off is given here.

How the values were obtained:
[1] = target: T1, Decaprenylphosphoryl-beta-D-ribose oxidase (Mycobacterium tuberculosis (strain ATCC 25618 / H37Rv), UniProt P9WJF1); experiment: Inhibition of Mycobacterium tuberculosis DprE1 expressed in Escherichia coli BL21 (DE3) cells assessed as formation of resorufin using FPR as substrate by Amplex Red hydrogen/peroxidase coupled assay
T1 sequence (P9WJF1 whole entry): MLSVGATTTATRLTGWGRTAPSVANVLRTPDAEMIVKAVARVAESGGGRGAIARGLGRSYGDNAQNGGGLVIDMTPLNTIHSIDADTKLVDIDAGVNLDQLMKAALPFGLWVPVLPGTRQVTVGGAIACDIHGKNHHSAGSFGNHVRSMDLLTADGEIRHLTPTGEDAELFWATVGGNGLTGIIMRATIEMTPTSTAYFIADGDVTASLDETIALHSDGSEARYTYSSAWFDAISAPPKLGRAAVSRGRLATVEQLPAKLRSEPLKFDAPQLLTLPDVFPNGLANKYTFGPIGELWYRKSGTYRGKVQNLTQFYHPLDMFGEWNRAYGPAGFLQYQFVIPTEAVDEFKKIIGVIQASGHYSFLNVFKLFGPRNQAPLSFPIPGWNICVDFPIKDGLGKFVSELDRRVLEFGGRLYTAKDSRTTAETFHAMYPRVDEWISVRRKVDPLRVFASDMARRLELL

[2] = tested on: Mycobacterium tuberculosis; experiment: Antimycobacterial activity against Mycobacterium tuberculosis H37Rv ATCC 25618 assessed as inhibition of visible bacterial growth by MABA assay; type: functional
In short: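 Inoculum adjusted to 1.0 McFarland, diluted 1:20 in Middlebrook 7H9 with 10% OADC and 0.2% glycerol. Compounds taken from 1.0 mg/mL DMSO stocks and serially diluted two-fold. Microplate alamar blue read-out: blue to pink marks growth, colours recorded after 24 h. MIC taken as the lowest concentration giving no colour change. PBTZ169 served as positive control.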

[3] = target: T2, Decaprenylphosphoryl-beta-D-ribose oxidase (Mycobacterium tuberculosis (strain ATCC 25618 / H37Rv)) (UniProt P9WJF1); experiment: Inhibition of Mycobacterium tuberculosis H37Rv DprE1 assessed as increase in trehalose monomycolates at 10 x MIC preincubated for 24 hrs using [14C]acetate by TLC based metabolic labelling assay relative to control
T2 sequence (whole entry): T1 sequence (P9WJF1 whole entry)
In short: (§1)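 M. tuberculosis H37Rv cultures labelled with [14C]acetate for 24 h. […] Lipids extracted and resolved by TLC, with TDM/TMM compared to untreated control cells. BTZ043 and PBTZ169 served as control inhibitors.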

[4] = target: T2, Decaprenylphosphoryl-beta-D-ribose oxidase (Mycobacterium tuberculosis (strain ATCC 25618 / H37Rv)); experiment: Inhibition of Mycobacterium tuberculosis H37Rv DprE1 assessed as increase in trehalose monomycolates at 100 x MIC incubated for 24 hrs using [14C]acetate by TLC based metabolic labelling assay relative to control; in short: as §1
[5] = Half life of the compound in PBS assessed as parent compound remaining by HPLC analysis; type: physicochemical
[6] = Reactivity of compound towards methyl thioglycolate in PBS measured after 48 hrs by LC/MS/MS; type: physicochemical; settings: buffer
In short: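 Test compound and methyl thioglycolate co-incubated at 37 °C in 50 mM PBS, pH 7.4. The reaction was followed by TLC, and aliquots were injected into LC-MS/MS at set intervals over 48 h. Electrospray positive-ion mass spectra detected MT adducts, and half-life was determined.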

[7] = target: T2, Decaprenylphosphoryl-beta-D-ribose oxidase (Mycobacterium tuberculosis (strain ATCC 25618 / H37Rv)); experiment: Inhibition of Mycobacterium tuberculosis H37Rv DprE1 assessed as increase in trehalose dimycolates at 100 x MIC incubated for 24 hrs using [14C]acetate by TLC based metabolic labelling assay relative to control; in short: as §1
[8] = target: T2, Decaprenylphosphoryl-beta-D-ribose oxidase (Mycobacterium tuberculosis (strain ATCC 25618 / H37Rv)); experiment: Inhibition of Mycobacterium tuberculosis H37Rv DprE1 assessed as increase in trehalose dimycolates at 10 x MIC preincubated for 24 hrs using [14C]acetate by TLC based metabolic labelling assay relative to control; in short: as §1
[9] = target: T2, Decaprenylphosphoryl-beta-D-ribose oxidase (Mycobacterium tuberculosis (strain ATCC 25618 / H37Rv)); experiment: Covalent binding affinity to Mycobacterium tuberculosis DprE1 assessed as adduct formation by measuring 490 Da shift increase in molecular weight at 100 uM by Mass spectrometry analysis
[10] = target: T2, Decaprenylphosphoryl-beta-D-ribose oxidase (Mycobacterium tuberculosis (strain ATCC 25618 / H37Rv)); experiment: Binding affinity to trypsin digested Mycobacterium tuberculosis DprE1 protein assessed as Cys387 adduct formation with 387-CVDFP-391 sequence at 300 uM by measuring retention time by LC/MS analysis
[11] = target: T2, Decaprenylphosphoryl-beta-D-ribose oxidase (Mycobacterium tuberculosis (strain ATCC 25618 / H37Rv)); experiment: Inhibition of Mycobacterium tuberculosis DprE1 expressed in Escherichia coli BL21 (DE3) cells assessed as formation of resorufin using FPR as substrate at 20 uM by Amplex Red hydrogen/peroxidase coupled assay; parameters: scale not given: the % may be the effect or the level left
[12] = target: T2, Decaprenylphosphoryl-beta-D-ribose oxidase (Mycobacterium tuberculosis (strain ATCC 25618 / H37Rv)); experiment: Covalent binding affinity to Mycobacterium tuberculosis DprE1 assessed as adduct formation by measuring 460 Da shift increase in molecular weight at 100 uM by Mass spectrometry analysis
[13] = target: T2, Decaprenylphosphoryl-beta-D-ribose oxidase (Mycobacterium tuberculosis (strain ATCC 25618 / H37Rv)); experiment: Binding affinity to trypsin digested Mycobacterium tuberculosis DprE1 protein assessed as Cys387 adduct formation with 385-NICVDFPIL-393 sequence at 300 uM by measuring retention time by LC/MS analysis

| SMILES | IC50 [1] [µM] | MIC [2] [µM] | Activity [4] | half-life [5] [h] | Activity [6] | Activity [7] | also measured |
| --- | --- | --- | --- | --- | --- | --- | --- |
| O=c1nc(N2CCN(CC3CCCCC3)CC2)sc2c(I)cc(C(F)(F)F)cc12 | 2.35 | 0.63 (≈ 0.339 µg/mL) |  |  |  |  |  |
| COC(=O)C#Cc1cc(C(F)(F)F)cc2c(=O)nc(N3CCN(CC4CCCCC4)CC3)sc12 | 0.14 | 10 (≈ 4.94 µg/mL) | inactive | 1.2 | Active | inactive | Activity [3]: Active; Activity [8]: Active |
| NC(=O)CCc1cc(C(F)(F)F)cc2c(=O)nc(N3CCN(CC4CCCCC4)CC3)sc12 | 16.7 | > 9 |  |  |  |  |  |
| COC(=O)/C=C/c1cc(C(F)(F)F)cc2c(=O)nc(N3CCN(CC4CCCCC4)CC3)sc12 | 1.24 | > 20 | inactive | 1 | Active | inactive | Activity [3]: Active; Activity [9]: Active; Activity [8]: Active; Retention time [10]: 43.3 min |
| O=c1nc(N2CCN(CC3CCCCC3)CC2)sc2nc(Cl)ncc12 | > 20 | > 20 |  | 4 | Active |  |  |
| O=c1nc(N2CCN(CC3CCCCC3)CC2)sc2c([N+](=O)[O-])cc(C(F)(F)F)cc12 [MACOZINONE] |  |  | Active |  |  | Active |  |
| COC(=O)CCc1cc(C(F)(F)F)cc2c(=O)nc(N3CCN(CC4CCCCC4)CC3)sc12 | 5.4 | > 9 |  |  |  |  |  |
| CN(C)C(=O)/C=C/c1cc(C(F)(F)F)cc2c(=O)nc(N3CCN(CC4CCCCC4)CC3)sc12 | 1.25 | > 20 |  | > 48 | Active |  |  |
| N#C/C=C/c1cc(C(F)(F)F)cc2c(=O)nc(N3CCN(CC4CCCCC4)CC3)sc12 |  | > 20 |  | 0.2 | Active |  | Activity [11]: < 70% |
| N#Cc1ccc2c(=O)nc(N3CCN(CC4CCCCC4)CC3)sc2n1 | 7.72 | > 12 |  |  |  |  |  |
| C[C@H]1COC2(CCN(c3nc(=O)c4cc(C(F)(F)F)cc([N+](=O)[O-])c4s3)CC2)O1 |  |  | Active |  |  | Active |  |
| N#Cc1ncc2c(=O)nc(N3CCN(CC4CCCCC4)CC3)sc2n1 | > 20 | 6.73 (≈ 2.49 µg/mL) |  |  |  |  |  |
| N#CCCc1cc(C(F)(F)F)cc2c(=O)nc(N3CCN(CC4CCCCC4)CC3)sc12 | 13.2 | > 9 |  |  |  |  |  |
| O=c1nc(N2CCN(CC3CCCCC3)CC2)sc2c(Cl)cc(C(F)(F)F)cc12 | 0.92 | 0.03 (≈ 0.0134 µg/mL) |  |  |  |  | Activity [3]: Active; Activity [8]: Active |
| O=c1nc(N2CCN(CC3CCCCC3)CC2)sc2c(/C=C/c3ccccn3)cc(C(F)(F)F)cc12 |  | > 20 |  |  |  |  | Activity [11]: < 70% |
| O=c1nc(N2CCN(CC3CCCCC3)CC2)sc2c(Br)cc(C(F)(F)F)cc12 | 1.84 | 0.16 (≈ 0.0785 µg/mL) |  |  |  |  | Activity [3]: Active; Activity [8]: Active |
| CNC(=O)/C=C/c1cc(C(F)(F)F)cc2c(=O)nc(N3CCN(CC4CCCCC4)CC3)sc12 | 0.39 | 20 (≈ 9.89 µg/mL) | inactive |  |  | inactive |  |
| NC(=O)/C=C/c1cc(C(F)(F)F)cc2c(=O)nc(N3CCN(CC4CCCCC4)CC3)sc12 | 0.2 | 20 (≈ 9.61 µg/mL) | inactive | 10 | Active | inactive | Activity [3]: Active; Activity [12]: Active; Retention time [13]: 29.3 min; Activity [8]: Active |
| N#Cc1cc(C(F)(F)F)cc2c(=O)nc(N3CCN(CC4CCCCC4)CC3)sc12 | 1.7 | 0.16 (≈ 0.0698 µg/mL) |  | 12 | Active |  |  |
